# Screening results as filed in PubChem.
# Shown are actives, neighbours in structure and some others; about 2.6% of the full set was active somewhere.
# MEKK2 WT-MEK5 – raises or lowers MEK5 binding to wildtype human MEKK2 PB1 domain; bead flow cytometry, Alexa488-MEK5 binding to MEKK2 WT; actives lie on both sides; Q9Y2U5; binding response (% of control), % at 10 µM; AID 1531; actives 1.1% (n = 290,000); in the data active = binding response below about 67% or above about 130%; inconclusive = no clear call, values can overlap the other calls; inactive = in between
# MEKK3 PB1 HTS – raises or lowers MEK5 binding to the human MEKK3 PB1 domain; bead-based flow cytometry, Alexa488-MEK5 binding to MEKK3; actives lie on both sides; 0 = blocked by unlabeled MEK5, 100 = vehicle; Q99759; actives 1.4% (n = 290,000); binding response (% of control), % at 10 µM;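 active = binding response more than 3 SD above or below the average of its plate-row segment, actives on both sides; inconclusive = wells at one plate position flagged as instrument error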;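 note: Alexa488 bead fluorescence after subtracting the streptavidin-only scavenger bead signal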
# Target sequence (Q99759 whole entry, looked up, the tested form may be a part): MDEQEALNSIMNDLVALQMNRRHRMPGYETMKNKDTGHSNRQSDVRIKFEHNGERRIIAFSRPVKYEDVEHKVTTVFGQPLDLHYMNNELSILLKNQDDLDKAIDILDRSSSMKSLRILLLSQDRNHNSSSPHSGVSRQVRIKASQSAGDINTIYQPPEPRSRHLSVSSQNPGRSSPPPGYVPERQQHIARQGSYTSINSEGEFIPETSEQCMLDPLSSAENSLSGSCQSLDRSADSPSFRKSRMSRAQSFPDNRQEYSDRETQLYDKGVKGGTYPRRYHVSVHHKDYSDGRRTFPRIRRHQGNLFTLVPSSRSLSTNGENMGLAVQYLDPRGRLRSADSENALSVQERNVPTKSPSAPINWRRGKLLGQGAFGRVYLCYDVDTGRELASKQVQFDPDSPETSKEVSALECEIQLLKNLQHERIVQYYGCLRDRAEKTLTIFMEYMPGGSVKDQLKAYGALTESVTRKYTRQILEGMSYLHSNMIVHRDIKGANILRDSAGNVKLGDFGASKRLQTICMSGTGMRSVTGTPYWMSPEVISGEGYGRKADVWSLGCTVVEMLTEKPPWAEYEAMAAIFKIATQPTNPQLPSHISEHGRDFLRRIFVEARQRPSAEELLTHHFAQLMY
# MEKK2mut PB1 HTS – signal of MEK5 binding to mutant human MEKK2 PB1 domain | bead flow cytometry, Alexa488-MEK5 binding to MEKK2 mutant | percent response, % at 10 µM | actives 0.35% (n = 290,000); in the data active = percent response above about 24%, passing the limit was not always enough
# Hep lipid drop – modulators of hepatic lipid droplet formation; inhibition, % at 6.5 µM; actives 0.4% (n = 240,000); AML12 mouse hepatocytes, oleate lipid droplets, BODIPY imaging;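 active = lipid droplet intensity inhibited by at least 50%, with more than 500 cells counted; inconclusive = wells with under 300 cells, treated as cytotoxic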
#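 Material – mouse AML12 hepatocyte cell line, fixed after treatment · Compound dosing – one dose, 6.5 µM compound · Times – compound with oleate, overnight · Measured by – Image-based BODIPY and DAPI two-channel analysis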
# Starred values were filed as active, the others as inactive; ? = inconclusive; / = not tested or not shown; ! = not confirmed by another sample; [ ] = another dose, or the depositor's remark.
SMILES,MEKK2 WT-MEK5,MEKK3 PB1 HTS,MEKK2mut PB1 HTS,Hep lipid drop
N#CC1=C(N)OC2=C(CCc3ccccc32)C1c1ccccc1 (stereo not drawn),93.0,100.0,1.0,100.8*
CC(C)Nc1ccc(Nc2ccnc3cc4ccccc4cc23)cc1,208.0*,109.0,80.0*,-0.1
CCOc1ccc(-c2cc(C(=O)OC)[nH]n2)cc1,97.0,162.0*,880.0*,-3.4
CCOC(=O)/C(C#N)=C/c1cc2cc(C)c(C)cc2nc1Cl,97.0,101.0,0.0,11.3
O=C(NCCCN1CCCC1)C1CCN(C(=O)c2cc3sccc3n2Cc2ccc(F)cc2)CC1,168.0*,109.0,28.0*,18.5
CC(C)(C)c1cc(Cl)ccc1OCCOCCN1CCCC1,124.0,102.0,10.0,-3.1
COc1cc2ncnc(Nc3cccc(Cl)c3)c2cc1OC,98.0,100.0,0.0,65.0*
CCOC(=O)CCCCC(=O)c1[nH]c(=O)[nH]c1CSc1nnc2c3ccccc3n(C(C)C)c2n1,108.0,131.0*,0.0,-39.4
CCCNC(=O)Cn1cccc1C(=O)c1ccccc1,103.0,105.0,4.0,/
COC(=O)/C=C1\S/C(=N/N=C/c2ccc(Cl)cc2)NC1=O,86.0,87.0,-12.0,-1.9
O=C(NC1=C(Nc2ccc(Cl)cc2)C(=O)c2ccccc2C1=O)c1ccccc1,96.0,96.0,-5.0,2.3
O=C1NC(c2cccc(Br)c2)=N/C1=C\c1ccco1,100.0,123.0,-1.0,4.7
CC(C)(CNS(C)(=O)=O)SCc1ccc(Cl)cc1,90.0,87.0,-3.0,5.0
CCS(=O)(=O)N1CCN(S(=O)(=O)c2ccc3c(c2)OCCO3)CC1,101.0,101.0,-3.0,-1.1
Cc1cc(N2CCCC2)c(C)cc1C=O,-46.0*,95.0,-6.0,-1.7
COc1cccc(C(=O)N2CCC(C(=O)NCc3ccc(C)cc3)CC2)c1,96.0,98.0,-9.0,-6.2
CN(C)c1ccc(/C=C/C(=O)c2cc(Cl)ccc2O)cc1,-1.0*,90.0,-10.0,2.2
CCCCCn1c(N)c(-c2nc3ccccc3o2)c2c([N+](=O)[O-])nn(CC)c(=O)c21,121.0,99.0,16.0,-13.5
Cc1cccc(N2CC(C(=O)Nc3nnc(SCC(=O)NCC4CCCO4)s3)CC2=O)c1 (stereo not drawn),96.0,101.0,6.0,-0.1
CCOc1cccc2cc(C(=O)N3CCc4ccccc43)c(=O)oc12,5.0*,100.0,8.0,10.5
Cc1ccc(N(CC(=O)NCc2ccc3c(c2)OCO3)C(=O)CCC(=O)Nc2ccccn2)cc1,95.0,101.0,-5.0,14.7
NNc1nc2sc3c(c2c(=O)n1Cc1ccccc1)CCC3,118.0,124.0,20.0,8.9
Cc1ccc(C(C)C)c(OCc2nn(CC(=O)c3ccc(OC(F)F)cc3)c3[n+]2CCCCC3)c1,217.0*,114.0,47.0,-18.3
CCn1cc(CN2CCC(C(=O)Nc3cccc(-c4cccc(F)c4)c3)CC2)cn1,128.0,103.0,11.0,1.4
O=C(N/N=C/c1cccs1)c1cccc(NC(=O)c2ccc(Cl)cc2)c1,110.0,132.0*,0.0,-3.0
SMILES,MEKK2 WT-MEK5,MEKK3 PB1 HTS,MEKK2mut PB1 HTS,Hep lipid drop
COc1cccc2c1C(=O)c1c(O)c3c(c(O)c1C2=O)C[C@@](O)(C(=O)CO)C[C@@H]3O[C@H]1C[C@H](N)[C@H](O)[C@H](C)O1,50.0*![inhibitor],47.0*![inhibitor],-9.0,?
COc1ccc(NC(=O)CSc2nc3c(sc4ccccc43)c(=O)n2CCCN2CCCC2)cc1,176.0*,105.0,39.0*,-26.3
Cc1ccc(N(CC(=O)Nc2ccccc2C(=O)NCc2ccco2)S(=O)(=O)c2ccccc2)cc1C,119.0,99.0,29.0*,4.5
Cc1ccccc1Nc1nc(N)c2ccccc2n1,173.0*,161.0*,28.0,-2.8
CCC(=O)N1CCc2cc(S(=O)(=O)NCCc3ccc(S(N)(=O)=O)cc3)ccc21,99.0,99.0,2.0,-6.9
O=C(CSc1ccc(-c2nc3ccccc3[nH]2)cn1)Nc1ccc2c(c1)OCCO2,104.0,102.0,0.0,15.8
Cc1nn(-c2ccccc2)c(N2CCCC2)c1/C=N/Nc1ccc(S(=O)(=O)Nc2ccccc2)cc1[N+](=O)[O-],79.0,81.0,-3.0,82.2*
O=C(CSc1nnnn1-c1ccc(F)cc1F)Nc1ccccc1F,102.0,106.0,0.0,-6.3
CN1CCN(c2ccc(NC(=S)NC(=O)c3cccc4c(Br)cccc34)cc2)CC1,173.0*,106.0,22.0,-14.7
CCCN1CCc2c(sc(NC(=S)NC(=O)c3ccccc3)c2C#N)C1,0.0*,95.0,8.0,8.3
COc1ccc(C(=O)CN2C(=O)NC3(CCCc4ccccc43)C2=O)cc1OC (stereo not drawn),99.0,97.0,-1.0,-4.1
N=C1S/C(=C\c2cccc3ccccc23)C(=O)N1c1ccc(F)cc1,102.0,144.0*,0.0,-3.0
COc1ccccc1N1CCN(C(=O)C2C3C=CC4(CN(Cc5ccccc5Cl)C(=O)C24)O3)CC1 (stereo not drawn),86.0,82.0*[inhibitor],-2.0,/
CC1=NN(c2ccccc2)C(=O)/C1=C\C=C1/N(C)c2ccccc2C1(C)C,99.0,98.0,9.0,2.0
Cc1cc2cc(CNS(=O)(=O)c3ccc4ccccc4c3)ccc2n1C,96.0,100.0,2.0,-4.4
CCOC(=O)/C(=C/c1ccc(OC(=O)c2ccccc2)cc1)C(C)=O,4.0*,97.0,11.0,0.9
COc1ccc(-c2noc(N3CCC(C(=O)N(C)c4ccccc4)CC3)n2)cc1,89.0,94.0,-6.0,-0.2
Cc1occc1-c1nnc(SCC(=O)Nc2ccccc2)n1Cc1ccccc1,100.0,99.0,2.0,/
COc1ccc(CCCNC(=O)C2CCC(=O)N(CCc3cccc(F)c3)C2)cc1 (stereo not drawn),106.0,101.0,9.0,-4.0
CCc1ccccc1NS(=O)(=O)Cc1ccccc1,108.0,100.0,4.0,1.1
CC(C)CCNC(=O)C1CCC(CNc2c(N3CCCC3)c(=O)c2=O)CC1 (stereo not drawn),104.0,107.0,5.0,-40.7
Cc1ccc(C(=O)N2CCC3(CC2)NCCc2[nH]cnc23)cc1C,98.0,93.0,-9.0,5.5
Cc1ccc(C(=O)NCCc2ccc(S(=O)(=O)N3CCCC3)cc2)cc1,98.0,100.0,0.0,-6.8
CCn1nc(C)c(CN2CCC(C(=O)Nc3cccc(-c4cccc(F)c4)c3)CC2)c1C,136.0*,106.0,25.0*,-1.0
COc1ccc(-c2coc3cc4oc(=O)cc(-c5ccccc5)c4cc23)cc1F,106.0,132.0*,0.0,-64.7
Cc1nn(-c2ccc(F)cc2)c(Cl)c1/C=C1\C(=O)Nc2ccccc21,101.0,112.0,-1.0,-28.2
CCC(=O)Nc1nc(-c2ccc3c(c2)CC(C)N3S(C)(=O)=O)cs1 (stereo not drawn),-1.0*,99.0,5.0,1.4
CCOC(=O)N1CCN(C(=O)C(=O)c2cn(CC(=O)N3CCCCCC3)c3ccccc23)CC1,2.0*,97.0,1.0,-41.7
COc1ccc(-c2csc(N(CCCN(C)C)C(=O)c3cccs3)n2)cc1,130.0,110.0,12.0,/
